Measured values reported in PMC3839535 (Nature chemical biology, 2013).
Entries after “also recorded” stand apart in the source; their conditions may differ.

Assays:
human melanopsin [1] = target: T1, human melanopsin (Homo sapiens, UniProt Q9UHM6); test: Radioligand binding with [^3H]2-AA41612 to CHO^Opn4 cell membranes; details: competition binding
T1 sequence (Q9UHM6 1-478): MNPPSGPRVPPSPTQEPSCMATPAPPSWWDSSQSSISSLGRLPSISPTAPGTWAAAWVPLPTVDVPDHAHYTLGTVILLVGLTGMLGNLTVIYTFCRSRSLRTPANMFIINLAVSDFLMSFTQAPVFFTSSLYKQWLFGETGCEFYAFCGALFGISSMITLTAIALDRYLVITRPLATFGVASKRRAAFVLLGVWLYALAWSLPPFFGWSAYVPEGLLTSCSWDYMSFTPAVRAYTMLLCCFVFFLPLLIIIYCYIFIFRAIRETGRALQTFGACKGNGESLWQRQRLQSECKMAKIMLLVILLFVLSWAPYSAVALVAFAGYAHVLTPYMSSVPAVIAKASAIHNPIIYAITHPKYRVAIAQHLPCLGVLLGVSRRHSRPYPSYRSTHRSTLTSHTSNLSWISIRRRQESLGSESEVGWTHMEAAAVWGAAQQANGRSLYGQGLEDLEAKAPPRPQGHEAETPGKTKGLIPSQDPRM
In short: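 Membranes came from light-exposed CHO cells stably expressing human melanopsin. Cells were sonicated in ice-cold 20 mM Tris-HCl, 10 mM EDTA, pH 7.4, then spun at 200g for 5 min and 40,000g for 20 min at 4 °C, and washed. Assay buffer was 50 mM Tris-HCl, 1 mM EDTA, 5 mM MgSO4, pH 7.4. Saturation binding used increasing concentrations of [3H] radioligand. Competition binding used 300 pM radioligand against increasing competitor for 2 h in the dark at 25 °C. Reactions were filtered through PEI-treated glass fibre filters and counted by scintillation. Nonspecific binding was defined with 10 µM 9-cis retinal, and specific binding was taken as total minus nonspecific.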

mouse melanopsin = target: T2, mouse melanopsin (Mus musculus, UniProt Q9QXZ9); test: Melanopsin photocurrent in Xenopus oocytes; type: cell-based
T2 sequence (Q9QXZ9 1-521): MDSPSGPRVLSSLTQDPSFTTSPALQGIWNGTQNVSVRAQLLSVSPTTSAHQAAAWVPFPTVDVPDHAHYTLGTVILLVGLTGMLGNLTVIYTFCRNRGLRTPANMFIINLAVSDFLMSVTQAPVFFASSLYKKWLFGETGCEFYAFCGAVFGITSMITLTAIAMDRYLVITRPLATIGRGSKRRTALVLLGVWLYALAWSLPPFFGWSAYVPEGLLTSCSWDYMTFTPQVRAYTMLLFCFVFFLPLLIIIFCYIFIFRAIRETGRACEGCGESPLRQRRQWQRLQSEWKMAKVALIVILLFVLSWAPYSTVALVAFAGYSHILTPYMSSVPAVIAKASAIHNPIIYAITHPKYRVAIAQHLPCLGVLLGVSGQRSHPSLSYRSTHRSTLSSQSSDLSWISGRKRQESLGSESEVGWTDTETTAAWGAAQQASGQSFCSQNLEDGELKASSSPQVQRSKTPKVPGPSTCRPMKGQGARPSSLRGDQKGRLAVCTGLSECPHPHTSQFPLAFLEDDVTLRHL
In short: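 Stage IV Xenopus oocytes injected with in vitro transcribed, polyadenylated mRNAs for mouse melanopsin, TrpC3, Gαq and Arrb1. Test compound was perfused for 3 min at increasing concentrations before 50 µM 11-cis retinal was added. Melanopsin photocurrent was recorded intracellularly in response to 60 s white light, averaged over n = 5 oocytes.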

human melanopsin [2] = target: T1, human melanopsin; test: Ca^2+ release assay in CHO^Opn4 cells; type: cell-based
[3] = test system: 74 biological targets including GPCRs and ion channels; test: Radioligand binding panel of 74 biological targets; details: 10 µM
rod/cone photoreceptors = test: Electroretinogram; type: in vivo; details: WT C57BL/6J and Opn4^−/− mice, 30 mg kg^-1, recorded within 30 min of administration, versus vehicle
neonatal mice = test: Negative phototaxis assay; type: in vivo; details: WT neonatal pups (P7-P9), 30 mg kg^−1 sub-cutaneous, 480 nm light
In short: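 WT and Opn4−/− pups aged P7–P9 were tested once daily. Pups were dark-adapted for 1 h, then given vehicle or compound at 30 mg kg−1 s.c. Each pup wore a head reflective sticker and sat in a transparent tube for 10 min. After 5 min of darkness, the head end was lit with 480 nm light at 9.5 × 10^15 ph/cm2/s. IR video covered 2 min before and 5 min after light onset. Head distance was scored in 1 s bins, and mean activity was compared before and after light. Pups without any bin above 1.3 mm/bin before light were excluded.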

mice = test: Pupillary light reflex; type: in vivo; details: 10^13 ph.cm^−2.s^−1
In short: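 rd, WT and Opn4−/− mice carried an acrylic headpost and had at least 1 wk of recovery. Dark-adapted mice received vehicle or compound at 30 mg kg−1 IP 20 min before the first light, plus tropicamide in the left eye. The right eye was filmed under IR at 30 Hz. Each 5 min sequence was 1 min dark, 1 min 480 nm light (1 × 10^13 or 1 × 10^10 ph.cm−2.s−1), then 3 min dark. Sequences were repeated 19, 29 and 39 min post-injection. Pupil diameter was normalised to the mean of the first 20 s of darkness; n = 6–7.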

[4] = Pharmacokinetics: retina and brain levels after IP dosing; type: in vivo; details: mice, 30 mg kg^−1 IP, within 2 h
In short: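 Mice were dosed at 30 mg kg−1 IP, and retina and brain were sampled at several times afterwards. Frozen brains were homogenised in four volumes of 50% water/30% 2-propanol/20% DMSO and spiked with internal standard. Samples were centrifuged and the supernatant analysed by LC/MS/MS. Quantitation used a standard curve (0–5,000 ng/ml) prepared in homogenate.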

| Structure (SMILES) | Hill slope, displacement of [^3H]2-AA41612 (human melanopsin [1]) | IC50 (mouse melanopsin) [nM] | IC50 (human melanopsin [2]) [nM] | inhibition of radioligand binding to a panel of 74 biological targets [3] | slope of Schild regression (dose ratio) plot (human melanopsin [2]; versus 9-cis retinal, light-exposed CHO^Opn4 cells) | effect on rod and rod/cone electroretinogram (rod/cone photoreceptors) | effect on light aversion (negative phototaxis) behavior (neonatal mice) | effect on PLR under high light intensity (mice; Wild type (WT) mice) | attenuation of pupil constriction in response to light (mice; adult rd mice, 30 mg kg^−1 i.p. 20 min prior) | fraction cleared from the retina [4] [%] |
| --- | --- | --- | --- | --- | --- | --- | --- | --- | --- | --- |
| CC1=C(/C=C/C(C)=C\C=C\C(C)=C\C=O)C(C)(C)CCC1 [9-cis retinal, reference compound] | ~1.0 | – | – | – | – | – | – | – | – | – |
| COc1cc(Cl)c(S(=O)(=O)N2CCCCC2)cc1Cl [AA41612, 1-(2,5-Dichloro-4-methoxy-benzenesulfonyl)-piperidine] | ~1.0 | 20 | 15.8 ± 1.8 | – | – | – | – | – | – | – |
| COc1ccc(S(=O)(=O)N2CCCCC2)cc1C [AA92593, 1-((4-methoxy-3-methylphenyl)sulfonyl)piperidine] | ~1.0 | 190 | – | failed to inhibit radioligand binding | 0.9 | no noticeable inhibition of rod/cone photoreceptors | significantly reduced; also recorded: remarkably reduced light aversion behavior | attenuated PLR | ~ 50% | > 95 |
